From PubChem BioAssay
The source made the active and inactive calls.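 How the source made its calls, unless noted: active means growth inhibition above a set limit, 3 SD over mean compound inhibition, in both replicates (cut at about 43% in these data); inconclusive means above the limit in only one replicate; inactive means at or below the limit in both replicates.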

Test: S. cerevisiae growth inhibition in restrictive medium, OD615, pilot screen, restrictive growth control, yeast lifespan reduction project (AID 706);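 further: modified DeaD lifespan yeast strain shifted to restrictive glucose medium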
Details: OD615, 48 h, at 10 µM, active compounds read high
How it was run: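 Material: modified S. cerevisiae; Medium: glucose-based CSMM-D restrictive medium; Compound dosing: one concentration, 10 µM final, 0.25% DMSO; Incubation: 48 h compound exposure at 30 °C; Measured by: OD615.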

Row | SMILES | growth inhibition
1 | COc1ccc2oc(C(=O)C3CC3)c(NC(=O)CCCN3C(=O)c4ccccc4C3=O)c2c1 | 6.11% (inactive)
2 | CCOC(=O)c1sc(NC(C)=O)cc1C | 4.88% (inactive)
3 | CCNc1nc2c(c(=O)[nH]c(=O)n2C)n1CC(C)C | -2.34% (inactive)
4 | COc1ccc(C(=O)c2cnc(C(C)C)n2C)cc1 | -9.59% (inactive)
5 | Cc1cnc(N)c2c(=O)oc3ccccc3c12 | 24.5% (inactive)
6 | CN(C)C(CNC(=O)c1cccs1)c1cccnc1 (stereo not given) | -20.4% (inactive)
7 | Cc1nn(Cc2ccc(Cl)c(Cl)c2)c(C)c1NC(=O)c1cc(C2CC2)on1 | 1.77% (inactive)
8 | CCOC(=O)c1cnc2c(C#N)c(C)nn2c1-c1ccccc1 | 0.945% (inactive)
9 | CC(=O)N(Cc1ccco1)C1(C(=O)NC2CCCCC2)CCCCC1 | -22.6% (inactive)
10 | CN(C(=O)c1ccc(=O)[nH]c1)C1(C(=O)NC2CCCCC2)CCCCC1 | -8.31% (inactive)
11 | Cc1cccc(OCc2nnc(SCC(=O)Nc3ccc(C)c(C)c3)o2)c1 | 1.43% (inactive)
12 | CCOCCCNC(=O)c1cn(C)c2ccc(S(=O)(=O)N(C)C3CCCCC3)cc2c1=O | -14.3% (inactive)
13 | CCCCn1c(NC(=O)c2ccccc2)nc2ccccc21 | -7.56% (inactive)
14 | COc1cc(OC)cc(-c2cc3nc(C)c(CCC(=O)O)c(C)n3n2)c1 | -1.06% (inactive)
15 | CCc1cccc(Nc2cc(C)nc3ncnn23)c1 | -1.55% (inactive)
16 | CCCc1ccc(Oc2c(-c3ccc(O)c(C)c3O)n[nH]c2C)cc1 | 87.5% (active)
17 | CC(=O)Nc1ccc(S(=O)(=O)c2ccc(N)cc2)cc1N | 2.46% (inactive)
18 | COc1c2c(nc3ccccc13)OC(C(C)(O)COC(C)=O)C2 (stereo not given) | 5.38% (inactive)
19 | O=C(Nc1ccc(N2CCCCC2)cc1)c1cncc(Br)c1 | 15.3% (inactive)
20 | Cc1ccc2oc(=O)c3cnn(CC(=O)NC4CCCCC4C)c3c2c1 (stereo not given) | -9.46% (inactive)

Row | SMILES | growth inhibition
21 | CC1(C)CC(NC(=O)C23CCC(C)(C(=O)C2)C3(C)C)CC(C)(C)N1 (stereo not given) | -6.33% (inactive)
22 | CC1(C)CC2(CC(C)(C)N1)OC(=O)N1CCc3ccccc3C12C (stereo not given) | -7.5% (inactive)
23 | COc1ccc(-n2nnnc2S(=O)(=O)CC(=O)N2CCCCC2)cc1 | 6.43% (inactive)
24 | CCCCCSc1nc2c(c(=O)[nH]c(=O)n2C)n1CCc1ccccc1 | -4.46% (inactive)
25 | COc1cc2c(cc1OC)C1=C(C#N)CN(CC(=O)O)CN1CC2 | 11.3% (inactive)
26 | CC(=O)Nc1ccc(S(=O)(=O)N2CCN(c3cccc(C)c3C)CC2)cc1 | -3.89% (inactive)
27 | C=C(C)CSc1nc2c(c(=O)[nH]c(=O)n2C)n1CCC(C)C | -22.9% (inactive)
28 | Cn1c(Cn2c(=O)sc3ccccc32)nnc1SCC(=O)Nc1ccccc1F | -10% (inactive)
29 | COC(=O)/C=C(\C)NC(=O)c1cccs1 | 4.05% (inactive)
30 | COc1cccc(NC(=O)c2ccncc2)c1 | -11% (inactive)
31 | CCCCN(C(=O)NC(=O)Nc1nc2ccc(OC)cc2s1)S(C)(=O)=O | -3.95% (inactive)
32 | CC(C)N1C(=O)C2C(c3ccccc3O)NC(C)(C(=O)O)C2C1=O (stereo not given) | 5.16% (inactive)
33 | Cc1cccn2c(=O)c3cc(C(=O)NCCCN4CCOCC4)n(C)c3nc12 | -3.14% (inactive)
34 | Cc1csc2nc(CNS(=O)(=O)c3ccc4c(c3)OCCO4)cn12 | -5.18% (inactive)
35 | CCN(C(=O)CSc1nnnn1-c1cc(C)ccc1OC)C1CCS(=O)(=O)C1 (stereo not given) | 4.34% (inactive)
36 | O=C1C2CCCN2C(c2ccc(F)cc2)N1c1cccc(Cl)c1 (stereo not given) | 0.01% (inactive)
37 | O=C(Nc1ccc2nc(-c3cccnc3)[nH]c2c1)c1ccco1 | -20.3% (inactive)
38 | CCOC(=O)Cc1csc(NC(=O)CN2C(=O)c3ccccc3S2(=O)=O)n1 | -15% (inactive)
39 | Brc1cccc(-c2nc(-c3ccncc3)no2)c1 | 7.9% (inactive)
40 | COc1ccc(N(CC(=O)NC2CCCCC2)S(=O)(=O)c2cccnc2)cc1 | 3.61% (inactive)

Test: doxorubicin toxicity protection in MRP-1 cells – H69AR cells, CellTiter-Glo, duplicate, MRP-1 activator project, pilot screen (AID 807;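 active means viability increase at or above a cutoff of the median across tested compounds plus 3 SD, cut at about 8.5% in these data, passing the limit was not always enough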;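 further: compound pretreatment 18-22 h then 72 h combined with doxorubicin; 0% = doxorubicin alone and 100% = vehicle without doxorubicin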)
Details: H69AR viability with doxorubicin, CellTiter-Glo luminescence; at 10 µM; active compounds read high

Row | SMILES | viability increase
41 | COc1ccc2oc(C(=O)C3CC3)c(NC(=O)CCCN3C(=O)c4ccccc4C3=O)c2c1 | -3.63% (inactive)
42 | CCOC(=O)c1sc(NC(C)=O)cc1C | 0.69% (inactive)
43 | CCNc1nc2c(c(=O)[nH]c(=O)n2C)n1CC(C)C | -2.15% (inactive)
44 | COc1ccc(C(=O)c2cnc(C(C)C)n2C)cc1 | 2.12% (inactive)
45 | Cc1cnc(N)c2c(=O)oc3ccccc3c12 | -4.45% (inactive)
46 | CN(C)C(CNC(=O)c1cccs1)c1cccnc1 (stereo not given) | -0.5% (inactive)
47 | Cc1nn(Cc2ccc(Cl)c(Cl)c2)c(C)c1NC(=O)c1cc(C2CC2)on1 | 1.41% (inactive)
48 | CCOC(=O)c1cnc2c(C#N)c(C)nn2c1-c1ccccc1 | -0.99% (inactive)
49 | CC(=O)N(Cc1ccco1)C1(C(=O)NC2CCCCC2)CCCCC1 | -2.47% (inactive)
50 | CN(C(=O)c1ccc(=O)[nH]c1)C1(C(=O)NC2CCCCC2)CCCCC1 | -0.61% (inactive)
51 | Cc1cccc(OCc2nnc(SCC(=O)Nc3ccc(C)c(C)c3)o2)c1 | -2.67% (inactive)
52 | CCOCCCNC(=O)c1cn(C)c2ccc(S(=O)(=O)N(C)C3CCCCC3)cc2c1=O | -4.93% (inactive)
53 | CCCCn1c(NC(=O)c2ccccc2)nc2ccccc21 | -3.95% (inactive)
54 | COc1cc(OC)cc(-c2cc3nc(C)c(CCC(=O)O)c(C)n3n2)c1 | -2.31% (inactive)
55 | CCc1cccc(Nc2cc(C)nc3ncnn23)c1 | -0.66% (inactive)
56 | CCCc1ccc(Oc2c(-c3ccc(O)c(C)c3O)n[nH]c2C)cc1 | -2.16% (inactive)
57 | CC(=O)Nc1ccc(S(=O)(=O)c2ccc(N)cc2)cc1N | -1.15% (inactive)
58 | COc1c2c(nc3ccccc13)OC(C(C)(O)COC(C)=O)C2 (stereo not given) | -1.44% (inactive)
59 | O=C(Nc1ccc(N2CCCCC2)cc1)c1cncc(Br)c1 | -4.57% (inactive)
60 | Cc1ccc2oc(=O)c3cnn(CC(=O)NC4CCCCC4C)c3c2c1 (stereo not given) | -2.9% (inactive)

Row | SMILES | viability increase
61 | CC1(C)CC(NC(=O)C23CCC(C)(C(=O)C2)C3(C)C)CC(C)(C)N1 (stereo not given) | -0.11% (inactive)
62 | CC1(C)CC2(CC(C)(C)N1)OC(=O)N1CCc3ccccc3C12C (stereo not given) | -1.65% (inactive)
63 | COc1ccc(-n2nnnc2S(=O)(=O)CC(=O)N2CCCCC2)cc1 | -9.59% (inactive)
64 | CCCCCSc1nc2c(c(=O)[nH]c(=O)n2C)n1CCc1ccccc1 | -1.88% (inactive)
65 | COc1cc2c(cc1OC)C1=C(C#N)CN(CC(=O)O)CN1CC2 | -4.43% (inactive)
66 | CC(=O)Nc1ccc(S(=O)(=O)N2CCN(c3cccc(C)c3C)CC2)cc1 | -6.76% (inactive)
67 | C=C(C)CSc1nc2c(c(=O)[nH]c(=O)n2C)n1CCC(C)C | -2.5% (inactive)
68 | Cn1c(Cn2c(=O)sc3ccccc32)nnc1SCC(=O)Nc1ccccc1F | -1.11% (inactive)
69 | COC(=O)/C=C(\C)NC(=O)c1cccs1 | 0.51% (inactive)
70 | COc1cccc(NC(=O)c2ccncc2)c1 | -3.81% (inactive)
71 | CCCCN(C(=O)NC(=O)Nc1nc2ccc(OC)cc2s1)S(C)(=O)=O | -0.44% (inactive)
72 | CC(C)N1C(=O)C2C(c3ccccc3O)NC(C)(C(=O)O)C2C1=O (stereo not given) | -0.38% (inactive)
73 | Cc1cccn2c(=O)c3cc(C(=O)NCCCN4CCOCC4)n(C)c3nc12 | 0.44% (inactive)
74 | Cc1csc2nc(CNS(=O)(=O)c3ccc4c(c3)OCCO4)cn12 | -1.85% (inactive)
75 | CCN(C(=O)CSc1nnnn1-c1cc(C)ccc1OC)C1CCS(=O)(=O)C1 (stereo not given) | -1.65% (inactive)
76 | O=C1C2CCCN2C(c2ccc(F)cc2)N1c1cccc(Cl)c1 (stereo not given) | -0.91% (inactive)
77 | O=C(Nc1ccc2nc(-c3cccnc3)[nH]c2c1)c1ccco1 | -2.85% (inactive)
78 | CCOC(=O)Cc1csc(NC(=O)CN2C(=O)c3ccccc3S2(=O)=O)n1 | -2.2% (inactive)
79 | Brc1cccc(-c2nc(-c3ccncc3)no2)c1 | -3.4% (inactive)
80 | COc1ccc(N(CC(=O)NC2CCCCC2)S(=O)(=O)c2cccnc2)cc1 | -1.68% (inactive)
